Assay outcomes deposited in PubChem BioAssay by several laboratories.
Env fusion inh = inhibitors of HIV-1 Env-driven cell-cell fusion, primary screen, HeLa-JRFL effector, CEM21 target cells, luciferase; inhibition, % at 12.3 µM; 1.1% of 360,000 active; AID 651610, 2012;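 active means mean replicate inhibition score of at least 50 and every replicate individually at or above 50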;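 further: 0% = plate neutral controls and 100% = maraviroc near 300 nM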
GalR3 antagonist = GalR3 antagonists in HEK293 cells, primary screen, cell-based, fluorescence readout. Galanin receptor type 3 (Homo sapiens), O60755. HEK293 GalR3-CNG cAMP membrane potential fluorescence; galR3 body fused to GalR1 C-terminus. inhibition, % at 3 µM. 0.44% of 360,000 active. AID 651719, 2012;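 active means inhibition above the screen-wide average plus 3 SD, cut at about 13% in these data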;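 further: forskolin and galanin both at EC90 stimulate the cells; cAMP rise reported by CNG channel membrane potential dye signal; 0% = forskolin plus galanin with DMSO and 100% = forskolin alone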
Target sequence (O60755 1-299 limits assumed): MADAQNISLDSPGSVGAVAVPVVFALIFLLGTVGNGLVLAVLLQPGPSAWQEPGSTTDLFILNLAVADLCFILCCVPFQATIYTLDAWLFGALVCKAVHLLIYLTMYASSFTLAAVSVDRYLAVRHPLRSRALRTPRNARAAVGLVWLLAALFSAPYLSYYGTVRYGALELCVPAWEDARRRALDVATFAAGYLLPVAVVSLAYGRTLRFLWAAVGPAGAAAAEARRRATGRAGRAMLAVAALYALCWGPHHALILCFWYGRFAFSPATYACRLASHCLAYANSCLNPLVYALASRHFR
NR2E3 ag-1 = inhibitors of NR2E3-RetCOR corepressor binding, primary screen, NR2E3 agonist project, biochemical, TR-FRET, GST-NR2E3, biotin-RetCOR; 1536-well; AID 2300, 2010; 0.12% of 320,000 active; inhibition of corepressor binding, % at 4.78 µM; Photoreceptor-specific nuclear receptor (Homo sapiens), Q9Y5X4;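 active means percent inhibition above the cutoff of mean plus 3 SD of all tested compounds, set per screening campaign, cut at about 20% in these data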;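 further: 0% = DMSO wells and 100% = biotin wells as full block of FRET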
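Assay system: NR2E3–RetCOR corepressor complex. Quantity: 1.35 nM GST-NR2E3. Buffer or medium: pH 7.5 Tris-based buffer. Reagent: biotinylated RetCOR corepressor at 7 nM final. Schedule: 5 h at 4 °C. Detection: TR-FRET, emission read at 617 and 671 nm. Replicates: one well per compound, singlicate testing.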
V-ATPase pH = regulators of yeast V-ATPase proton pumping, primary screen, pHLuorin cytosolic pH fluorescence | S. cerevisiae | response, % at 10 µM | 0.37% of 350,000 active; in the data active means response mostly above about 7.3%, no sharp cut-off; inactive means mostly below about 5.4%; further: actives read high
GAA850 FXN act = FXN promoter activators, primary screen, cell-based, luciferase luminescence, HEK293 lucGAA850. 0.56% of 360,000 active. HEK293 lucGAA850 FXN promoter luciferase reporter, 24 h; percent of 10 µM SAHA response. activation, % at 6 µM;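 active means activation above the average of all compounds screened plus 3 SD, cutoff fixed separately per campaign, cut at about 7.5% in these data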;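 further: 0% = DMSO wells and 100% = 10 µM SAHA wells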
NR2E3 ag-2 = NR2E3 agonists in two-hybrid cells, primary screen, cell-based, luminescence, CHO-S, Gal4-NCOR/VP16-NR2E3; 0.35% of 360,000 active; inhibition of corepressor binding, % at 3.98 µM; AID 602229, 2012; Photoreceptor-specific nuclear receptor (Homo sapiens), Q9Y5X4; luciferase;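 active means inhibition above the mean of all tested compounds plus 3 SD, cut at about 70% in these data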;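 further: 0% = DMSO with NR2E3 transfected cells and 100% = cells lacking NR2E3 construct; higher means lower luciferase signal from less NR2E3 corepressor binding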
NR2E3 ag conf = NR2E3 agonist confirmation in cells, cell-based, luminescence, CHO-S two-hybrid; shares compounds with NR2E3 ag-2; CHO-S mammalian two-hybrid NR2E3-NCOR, luciferase luminescence; 51% of 2,300 active; AID 624378, 2012; inhibition, % at 3.98 µM;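 active means average inhibition above a cutoff equal to the mean inhibition of all tested compounds plus one SD, cut at about 70% in these data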;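 further: 0% = DMSO in NR2E3 cells and 100% = DMSO in cells lacking NR2E3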
VP16 counter = GAL4-VP16 reporter modulators, confirmation, counter-screen for NR2E3 agonist project, cell-based, luminescence, CHO-S, high throughput. shares compounds with NR2E3 ag-2. 29% of 2,300 active. CHO-S GAL4-VP16 luciferase reporter. inhibition, % at 3.98 µM;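 active means mean inhibition above a cutoff equal to the average over all tested compounds plus one standard deviation, cut at about 70% in these data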;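 further: luciferase from a UAS reporter driven by GAL4-VP16 transactivation; 0% = DMSO with VP16-transfected cells and 100% = DMSO with cells lacking VP16; higher means less reporter light so more repression of VP16 activity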
Active calls of the source: *; x = not tested or not shown; [ ] = remark or other dose. In the library only some 2.2% were active in any assay of this set; here they are far more common.

SMILES	Env fusion inh	GalR3 antagonist	NR2E3 ag-1	V-ATPase pH	GAA850 FXN act	NR2E3 ag-2	NR2E3 ag conf	VP16 counter
O=C(c1cc(COc2ccc3ncccc3c2)on1)N1CCC[C@H]1CO	59*	-1	4	0	0	81*	38	51
CC(c1ccccc1)c1nnc(N)s1 (stereo not given)	13	-2	3	-3	0	59	10	9
CC(C)n1c(-c2ccc(C(C)(C)C)cc2)n[nH]c1=S	43	-5	2	-1	0	79*	84*	70
CC(C)CC#Cc1cnc2c(c1)C(=O)N([C@@H](C)CO)C[C@@H](C)[C@H](CN(C)C(=O)c1cnccn1)O2	8[16.7 µM]	x	x	x	x	x	x	x
Cc1cc(/C=N/n2cnnc2)c(C)n1-c1ccc(OCc2ccc(F)cc2)cc1	66*	-3	1	0	-5	48	96*	85*
COc1ccc(CCNC(=O)c2nnn(-c3ccc4c(c3)OCCO4)c2N)cc1OC	-97	-1	1	0	-13	66	51	24
Cc1cc(NC(=O)CS(=O)(=O)c2cn(Cc3cccc(Br)c3)c3ccccc23)no1	44	0	x	x	0	-22	x	x
Cc1ccc(S(=O)(=O)N2[C@@H](c3ccc(Cl)cc3)C(C(=O)O)=CC[C@H]2c2ccc(C(C)C)cc2)cc1	15	-5	1	3	-1	70	87*	48
COc1ccc(NS(=O)(=O)c2ccc3oc4ccccc4c3c2)cn1	48	-5	5	2	-1	88*	76*	63
CC(C)(C)OC(=O)NCCCC[C@H](NC(=O)c1nc[nH]c1C(=O)NCc1ccccc1)C(=O)OC(C)(C)C	-21	1	1	-4	-3	-17	x	x
CCOc1c(Br)cc(CNc2ccc3c(c2)OCCO3)cc1OC	x	-1	2	8	-14	66	18	-5
CN(Cc1cccc2ccccc12)C(=O)c1cc(COc2c(F)cccc2F)on1	12	-4	-3	-1	1	-40	x	x
CC(C)NC(=O)N(C)C[C@@H]1Oc2cc(C3=CCCC3)ccc2S(=O)(=O)N([C@H](C)CO)C[C@@H]1C	-7[16.7 µM]	x	x	x	x	x	x	x
C[C@@H]1CN([C@H](C)CO)S(=O)(=O)c2ccc(C#C[C@@H](C)O)cc2O[C@@H]1CN(C)C(=O)C1CCC1	-24[16.7 µM]	x	x	x	x	x	x	x
O=C(c1ccco1)N1CCN(S(=O)(=O)c2ccc(Oc3ccccc3)cc2)CC1	x	-8	1	-1	1	49	48	66
O=C(Nc1cccc(NC(=O)c2c(F)cccc2F)n1)c1c(F)cccc1F	22	-9	-3	-1	0	60	79*	1
C[C@H]1CCCCO[C@@H](CN(C)S(=O)(=O)c2ccccc2)[C@@H](C)CN([C@@H](C)CO)C(=O)c2cc(NC(=O)NC3CCCCC3)ccc2O1	20[16.7 µM]	x	x	x	x	x	x	x
C[C@@H]1CN([C@@H](C)CO)C(=O)c2cc(NC(=O)Nc3ccc(F)cc3)ccc2O[C@H]1CN(C)Cc1ccc(-c2ccccc2)cc1	47[16.7 µM]	x	x	x	x	x	x	x
C[C@H]1CN([C@@H](C)CO)C(=O)c2cc(NS(=O)(=O)c3ccccc3)ccc2O[C@@H]1CN(C)S(=O)(=O)c1cccs1	-2[16.7 µM]	x	x	x	x	x	x	x
COc1ccc(S(=O)(=O)Nc2ccc3c(c2)C(=O)N([C@@H](C)CO)C[C@H](C)[C@H](CN(C)C(=O)CCCN(C)C)OCCCC[C@H](C)O3)cc1	10[16.7 µM]	x	x	x	x	x	x	x
Cc1csc2c(N3CCC(C(=O)O)CC3)ncnc12	9	3	1	-3	1	-1	x	x
